Inhibition and IC50 data for 3 molecules are collected here from ChEMBL document CHEMBL4371044, “Celastrol Promotes Weight Loss in Diet-Induced Obesity by Inhibiting the Protein Tyrosine Phosphatases PTP1B and TCPTP in the Hypothalamus” (J Med Chem, 2018).

The source made the active and inactive calls. The calls are words filed in the database; no cut-off is given here.

Experiment [1] deals with T1, Tyrosine-protein phosphatase non-receptor type 1 (Homo sapiens) (UniProt P18031).
T1 sequence (whole entry): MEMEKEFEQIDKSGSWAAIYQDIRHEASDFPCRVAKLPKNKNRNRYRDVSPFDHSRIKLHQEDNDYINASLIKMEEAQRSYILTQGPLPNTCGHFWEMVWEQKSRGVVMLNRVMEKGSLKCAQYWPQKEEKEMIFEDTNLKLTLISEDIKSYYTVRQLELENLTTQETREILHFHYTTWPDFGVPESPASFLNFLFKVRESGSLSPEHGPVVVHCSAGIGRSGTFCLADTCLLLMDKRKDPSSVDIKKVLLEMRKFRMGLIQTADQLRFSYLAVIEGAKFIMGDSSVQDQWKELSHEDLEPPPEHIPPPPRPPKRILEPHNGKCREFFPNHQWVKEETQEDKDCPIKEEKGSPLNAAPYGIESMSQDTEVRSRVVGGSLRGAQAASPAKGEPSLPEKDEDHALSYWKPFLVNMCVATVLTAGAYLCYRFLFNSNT
Kind of experiment: Inhibition of human N-terminal His6-tagged PTP1B catalytic domain (1 to 393 residues) expressed in Escherichia coli strain Rosetta2 (DE3) at 500 uM using DiFMUP as substrate preincubated for 10 mins followed by substrate addition and measured after 10 mins by fluorescence assay.

Experiment [2] concerns the target T2, Tyrosine-protein phosphatase non-receptor type 2 (Homo sapiens) (UniProt P17706).
T2 sequence (whole entry): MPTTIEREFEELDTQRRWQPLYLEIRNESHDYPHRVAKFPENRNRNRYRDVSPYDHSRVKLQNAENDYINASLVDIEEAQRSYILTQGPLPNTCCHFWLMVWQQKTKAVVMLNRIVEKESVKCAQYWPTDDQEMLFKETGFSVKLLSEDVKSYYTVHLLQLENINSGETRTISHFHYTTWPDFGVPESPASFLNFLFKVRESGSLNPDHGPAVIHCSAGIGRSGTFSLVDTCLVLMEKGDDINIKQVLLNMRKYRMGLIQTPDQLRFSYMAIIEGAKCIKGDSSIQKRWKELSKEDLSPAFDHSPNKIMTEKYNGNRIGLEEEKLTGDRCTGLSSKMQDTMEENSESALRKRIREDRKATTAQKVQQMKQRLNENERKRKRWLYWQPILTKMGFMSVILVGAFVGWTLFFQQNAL
Kind of experiment: Inhibition of human N-terminal His6-tagged TCPTP catalytic domain (1 to 336 residues) expressed in Escherichia coli strain Rosetta2 (DE3) at 500 uM using DiFMUP as substrate preincubated for 10 mins followed by substrate addition and measured after 10 mins by fluorescence assay.

Experiment [3] addresses T3, Tyrosine-protein phosphatase non-receptor type 1 (Homo sapiens, UniProt P18031).
T3 sequence (P18031 whole entry): T1 sequence (whole entry)
Kind of experiment: Inhibition of human N-terminal His6-tagged PTP1B catalytic domain (1 to 393 residues) expressed in Escherichia coli strain Rosetta2 (DE3) using DiFMUP as substrate preincubated for 10 mins followed by substrate addition and measured after 10 mins by fluorescence assay. Summed up: (§1)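 Tag-cleaved, SEC-purified enzyme at 1 nM, preincubated 10 min with compound at 15 concentrations from 0–500 μM (5% DMSO final) in 25 mM Bis-Tris propane pH 7.5, 50 mM NaCl, 2 mM EDTA. DiFMUP added at each construct's Km (10, 7, 10, 9 μM for PTP1B1−298, PTP1B1−393, TCPTP1−296, TCPTP1−336). Read ex 358/em 455 nm continuously 10 min at 37 °C; triplicate; log(inhibitor)-response fit.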

Experiment [4] addresses T4, Tyrosine-protein phosphatase non-receptor type 2 (Homo sapiens, UniProt P17706).
T4 sequence (P17706 whole entry): T2 sequence (whole entry)
Kind of experiment: Inhibition of human N-terminal His6-tagged TCPTP catalytic domain (1 to 336 residues) expressed in Escherichia coli strain Rosetta2 (DE3) using DiFMUP as substrate preincubated for 10 mins followed by substrate addition and measured after 10 mins by fluorescence assay. In short, it runs like this: as §1

Regarding `Cc1c(O)c(O)cc2c1CC=C1[C@@]2(C)CC[C@@]2(C)[C@@H]3C[C@](C)(C(=O)O)CC[C@]3(C)CC[C@]12C`, the inhibition entry in experiment [1] and in experiment [2] was “Active” throughout.
As for `CC1=C(CO)C(=O)O[C@@H]([C@@H](C)[C@H]2CC[C@H]3[C@@H]4C[C@H]5O[C@]56[C@@H](O)C=CC(=O)[C@]6(C)[C@H]4CC[C@]23C)C1`, the inhibition entry in experiment [1] and in experiment [2] was “inactive” in each case.
As to `Nc1ccc(NC(=O)C(=O)O)cc1`, the IC50 in experiment [3] was determined as 910 µM; in experiment [4] it was 478 µM.
